Most compounds without a hit are left out; they make up all but 12% or so of the library.
bCat nuc transl: modulators of beta-catenin nuclear translocation, primary screen, imaging, HeLa cells, immunofluorescence, high-content; 190,000 tested, 0.3% active; AID 1665, 2009; nuclear translocation activity, % at 5 µM;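 active = nuclear translocation activity above 50% at 5 µM, with a well cell count of 50 or more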;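 also: per-cell ratio of nuclear to cytoplasmic median beta-catenin stain intensity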
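test system = HeLa cells, endogenous beta-catenin | dosing = single 5 µM dose plus 0.02–20 µM confirmation series | times = compound treatment 24 h, 37°C, 5% CO2 | technique = beta-catenin immunofluorescence imaging with DAPI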
Dynein cargo inh: inhibitors of GR-EGFP nuclear translocation, primary screen, dynein cargo transport inhibitor project, imaging, high-content, 3617.4 mouse cells | test concentration mostly 20 µM; stimulated with dexamethasone, 1 µM; stronger effect = lower value | z-score, hits read low | 220,000 tested, 0.47% active | AID 1381, 2008;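 active = plate z-score of nuclear minus cytoplasmic receptor signal below a set negative limit, without overly bright fluorescence or cell loss, cut at about -3.5 in these data, passing the limit was not always enough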;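 also: z-score of nuclear minus cytoplasmic ring GR-EGFP intensity difference per well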
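medium = tetracycline-free induction medium containing charcoal-stripped FBS | probe or stimulus = dexamethasone, 1.0 µM final | timing = 48 h induction, then 1 h compound, then 30 min agonist, 37 °C | detection = automated 10x imaging of fixed Hoechst-stained cells | read-out basis = nuclear versus cytoplasmic GR-EGFP signal, averaged per well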
Lmaj promast: Leishmania major promastigote growth inhibition, primary screen; 200,000 tested, 9% active; AID 1063, 2008; Leishmania major promastigotes, resazurin fluorescence viability; inhibition, % at 10 µM; in the data active = inhibition above about 50%;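 also: promastigotes grown with compound for 44 hours at 28 °C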
CHOP inhibitor: inhibitors of CHOP promoter induction, primary screen, cell-based, unfolded protein response, luciferase reporter; CHO-K1 CHOP-promoter luciferase, tunicamycin-induced, 15-18 h; AID 2732, 2010; inhibition, % at 10 µM; 220,000 tested, 3.8% active;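 active = compounds that reduced the stress-induced luciferase reporter signal by more than about 70% of percent inhibition, limit read from the data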
Autophagy mod: autophagy modulators in MEF cells, primary screen, imaging, high-content, MEF GFP-LC3. MEF GFP-LC3 puncta imaging; test concentration mostly 10 µM. calls only at 10 µM (by protocol). 190,000 tested, 0.98% active;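 active = percentage of spot-positive cells more than 3 SD above its plate mean, without a fluorescence outlier flag or 80% toxicity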
MT stabilizer: microtubule stabilizers in HeLa cells, primary screen, imaging, high-content imaging; HeLa tubulin immunostaining HCS, 24 h; share of cells brighter than vehicle mean+2SD; 200,000 tested, 0.83% active; AID 2205, 2009; % tubulin-high responders, % at 10 µM;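 active = plate Z-score above 3 for both tubulin-high and condensed-nucleus cell shares, with cell loss under 80%, at 10 µM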;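 also: anti alpha tubulin signal scored within the nucleus-defined area of each cell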
Large screens that a line does not name were inactive.

CCCCNC(=O)CNC(=S)N(Cc1ccccc1)Cc1cccnc1	none
CCCNC(=O)C12CCC(C)(c3nc4cc(C)c(C)cc4nc31)C2(C)C (stereo unspecified)	none
Cc1ccc(N2C(=O)CC(N3CCN(C4CCc5ccccc5C4)CC3)C2=O)cc1 (stereo unspecified)	Lmaj promast 87.2
COc1ccc(-c2ncncc2-c2csc(C)n2)c(O)c1OC	none
CCC(C)C(NC(=O)C1CCC(C)CC1)C(=O)NC(CCSC)C(=O)OC (stereo unspecified)	Lmaj promast 68
NC(=O)c1cnn2c(C(F)(F)F)cc(-c3ccc(F)cc3)nc12	none
COCCCNCCOCCOc1ccccc1-c1ccccc1	none
Cc1cccc(N2C(=O)CC(SC(=Nc3ccccc3)Nc3ccccc3)C2=O)c1 (stereo unspecified)	none
Cc1ccc(C(=O)O/N=C(\N)c2cccc([N+](=O)[O-])c2)cc1	none
COc1ccccc1C(=O)NCC1CCN(c2ccc(S(=O)(=O)N3CCOCC3)cc2)CC1	Lmaj promast 100 (no result: bCat nuc transl)
CC(C)Cn1cc(C(=O)NCc2cccs2)c2c3ccccc3n(C)c2c1=O	CHOP inhibitor 94
Cc1noc(C)c1CCC(=O)N1CCCC(CCC(=O)NCc2ccc(F)c(F)c2)C1 (stereo unspecified)	none (no result: MT stabilizer)
CCn1cc(C(=O)O)c(=O)c2cnc(N3CCN(C(=S)Nc4ccccc4Cl)CC3)nc21	none (no result: Lmaj promast, Autophagy mod, MT stabilizer)
C=CCCCOc1ccc(C(=O)O)cc1	none
CC(=O)N1CCCc2cc(S(=O)(=O)Nc3ccc(C)cc3C)ccc21	none
CC(=O)NC(NC(=S)N1CCCCCC1)C(Cl)(Cl)Cl (stereo unspecified)	none
C=C(C)c1cccc(C(C)(C)NC(=O)Nc2cc(C)ccn2)c1	CHOP inhibitor 92
CC(NS(=O)(=O)c1ccc(OCC(=O)Nc2cccc([N+](=O)[O-])c2)cc1)c1ccccc1 (stereo unspecified)	none
c1ccc(C(c2nnnn2C2CCCC2)N2CCN(c3nc4ccccc4s3)CC2)cc1 (stereo unspecified)	Lmaj promast 95
O=C(O)C1CCCCC1C(=O)NCCc1c[nH]c2ccccc12 (stereo unspecified)	none (no result: bCat nuc transl)
Oc1ccccc1C1CC(c2cccs2)=NC(c2ccc(Cl)cc2)N1 (stereo unspecified)	none
CN(C)C=Nc1ccccc1C1C=NNC1=O (stereo unspecified)	none (no result: Lmaj promast, Autophagy mod, MT stabilizer)
COc1ccccc1S(=O)(=O)Cc1ccc(C(=O)N2CCN(c3ccccc3)CC2)o1	none
NC(=O)COC(=O)c1c2c(nc3ccccc13)CCC2	none
O=C1Nc2ccc(Br)cc2C12NNc1ccccc1O2 (stereo unspecified)	Lmaj promast 72.9, CHOP inhibitor 104.9, Autophagy mod active
CCOc1cccc2cc(-c3csc(NC(=O)CCC(=O)N4CCC(C)CC4)n3)c(=O)oc12	CHOP inhibitor 86.3, Autophagy mod active (no result: bCat nuc transl)
C/C(=N\NC(=O)COc1ccccc1-c1ccccc1)c1cccnc1	none
S=C1NCN(C2CCCCC2)CN1CCc1ccccc1	none (no result: Lmaj promast, Autophagy mod, MT stabilizer)
COc1ccc(C(=O)CCN2CCc3cc(OC)c(OC)cc3C2)cc1	Lmaj promast 67
CC1=CC(=O)C(C(C)C)=C/C1=N\OC(=O)c1cccc2nc(C)oc12	Lmaj promast 96
CCCN1Cc2cccc(C(=O)Nc3ccc(-c4nc5ccccc5[nH]4)cc3)c2C1=O	CHOP inhibitor 75
Cc1c(NC(=O)CCC(=O)N2CCCCC2)c(=O)n(-c2ccccc2)n1C	none
Cc1ccc(SCCNC(=O)/C=C/c2ccc(Cl)cc2)cc1	Lmaj promast 51
O=C(Nc1ccncc1)c1ccc2c(c1)S(=O)(=O)c1ccccc1C2=O	Lmaj promast 100
Cc1ccc(S(=O)(=O)CC(c2ccccc2)N2CCCCC2)cc1 (stereo unspecified)	none
COc1ccc(-n2c(C)cc(/C=N/Nc3nnc(C)n3N)c2C)cc1	none
COCCn1c(SCC(=O)Nc2cc(C(C)(C)C)nn2-c2ccccc2)nnc1-c1ccncc1	none
COc1ccc(NC(=O)COC(=O)/C=C/c2ccc(OC)c(S(=O)(=O)N3CCOCC3)c2)cc1	Lmaj promast 57
NN1C(=O)c2cccc3c(C(=O)O)ccc(c23)C1=O	none
O=C(NCCCn1ccnc1)Nc1ccc(Cl)c(Cl)c1	Lmaj promast 95
NS(=O)(=O)c1ccc(N2N=C(c3ccccc3)CC2c2cccc(F)c2)cc1 (stereo unspecified)	CHOP inhibitor 83
Cn1c(=O)c2c(SCc3c(F)cccc3Cl)nc(CC(C)(C)C)nc2n(C)c1=O	none
CCOc1ccc(-n2c(SCC(=O)Nc3ccccc3CC)nc3n[nH]c(C)c3c2=N)cc1	none
CCOC(=O)c1c(NC(C)=O)sc2c1CCC(C=NCCCN(CC)CC)=C2Sc1ccccc1	none (no result: bCat nuc transl, CHOP inhibitor)
CC(=O)OCCCCON1C(=O)c2ccccc2C1=O	none
COc1cccc(CNc2nc3ccccc3n2CCN2CCCCC2)c1OC	Lmaj promast 99.8
c1ccc(CC2CCN(c3ncnc4sccc34)CC2)cc1	CHOP inhibitor 74
COc1ccc(-c2nnc(N3CCCCC3)c3ccccc23)cc1	none
O=c1ccccn1Cc1c(F)cccc1Cl	none (no result: bCat nuc transl)
O=C(NCC1OCCc2ccccc21)c1ccc(NC(=O)c2ccc(Cl)cc2Cl)cc1 (stereo unspecified)	CHOP inhibitor 98
O=C(NCCCN1CCOCC1)c1ccc(Sc2ccc(F)cc2)c([N+](=O)[O-])c1	Lmaj promast 100.4
O=C(Nc1nc(-c2cccc3ccccc23)cs1)c1ccc2c(c1)S(=O)(=O)c1ccccc1C2=O	CHOP inhibitor 85
COC(=O)c1c(NC(NC(C)=O)C(Cl)(Cl)Cl)sc2c1CCCC2 (stereo unspecified)	none
CC(=O)Nc1ccc(-c2csc(Nc3cccc(C)n3)n2)cc1	Lmaj promast 79
CCCn1c(=S)[nH]c2cc(C(=O)NCC3CCCO3)ccc2c1=O (stereo unspecified)	none
COc1ccc(-c2nncnn2)cc1	Lmaj promast 97
COc1ccc(NS(=O)(=O)c2cc(NC(=O)c3cccs3)ccc2N2CCOCC2)cc1	MT stabilizer 13.0
CCCCN(CCCC)Cc1ccc(C(=O)NNC(=O)Nc2ccc(F)cc2)o1	none
CCOc1ccccc1NC1c2ccccc2C(=O)N1Cc1ccco1 (stereo unspecified)	none (no result: bCat nuc transl)
CCCNC(=O)Nc1ccsc1C(=O)OC	none
COC(=O)c1ccc(/C=N/OCC(=O)NC2CCCC(C)C2C)cc1 (stereo unspecified)	none (no result: bCat nuc transl)
N#Cc1cccc(C(c2nnnn2C2CCCC2)N2CCC(Cc3ccccc3)CC2)c1 (stereo unspecified)	Lmaj promast 65
COc1ccc(NS(=O)(=O)c2ccc(S(=O)(=O)N3CCCC3)cc2)cc1	Lmaj promast 52
CCOC(=O)c1[nH]c2ccccc2c1NC(=O)CCN1CC(C)OC(C)C1 (stereo unspecified)	none

Bioassay records deposited in PubChem BioAssay by several laboratories.
